Efflux pump mplx – inhibitors of Candida efflux pumps in yeast, primary screen, S. cerevisiae, Nile Red, multiplex; AID 485275, 2010; hit rate 0.44% among 330,000; S. cerevisiae Candida pump triplex; inhibition, % at 10 µM;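 active = plate passing quality check with inhibition over a set limit, or well fluorescence over plate mean plus 4 SD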;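 also: Nile Red retained in pooled yeast measured as flow cytometry median fluorescence; 0% = buffer negative control and 100% = Enniatin B positive control; higher means more Nile Red kept so more efflux inhibition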
MC4R barr agon – MC4R agonists recruiting beta-arrestin, primary screen, cell-based, luminescence, agonist arm of biased-ligand search; activation, % at 8.9 µM; hit rate 0.98% among 360,000; U2OS MC4R beta-arrestin complementation; percent of melanotan II response, DMSO zero; Melanocortin receptor 4 (Homo sapiens), P32245;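 active = activation above a per-plate cutoff, the mean activation of sample wells on that plate plus 3 SD, cut at about 8% in these data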
GalR3 antagonist – GalR3 antagonists in HEK293 cells, primary screen, cell-based, fluorescence readout; inhibition, % at 3 µM; Galanin receptor type 3 (Homo sapiens), O60755; AID 651719, 2012; HEK293 GalR3-CNG cAMP membrane potential fluorescence; galR3 body fused to GalR1 C-terminus; hit rate 0.44% among 360,000;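 active = inhibition above the screen-wide average plus 3 SD, cut at about 13% in these data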;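 also: forskolin and galanin both at EC90 stimulate the cells; cAMP rise reported by CNG channel membrane potential dye signal; 0% = forskolin plus galanin with DMSO and 100% = forskolin alone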
TAG inh – inhibitors of triacylglycerol accumulation, primary screen, cell-based, uHTS, fluorescence, H9c2; H9c2 cells, Nile Red lipid (TAG) fluorescence; cells loaded with 200 µM oleic acid; hit rate 0.66% among 230,000; inhibition, % at 12.5 µM;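 active = pattern-corrected inhibition of lipid staining of at least 50% with the nuclear-stain viability signal not falling by more than 50%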;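 also: 0% = DMSO wells and 100% = triacsin C control wells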
MC4R antagonist – MC4R antagonists of cAMP signaling, primary screen, cell-based, TR-FRET, antagonist arm of biased-ligand search; hit rate 0.48% among 360,000; inhibition, % at 6.5 µM; Melanocortin receptor 4 (Homo sapiens), P32245; MC4R-expressing cells, MTII-stimulated cAMP, LANCE TR-FRET; AID 540295, 2011;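 active = inhibition above its plate's cutoff, the mean of tested wells on that plate plus 3 SD, cut at about 29% in these data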;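 also: 0% = Melanotan II alone and 100% = Melanotan II plus saturating MCL0020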
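System: U2OS-MC4R stable cell line; Technique: Eu-cAMP/anti-cAMP TR-FRET, emission 671 nm; Repeats: single well per compound; Also added: Melanotan II; Dosing: one concentration, 6.5 µM nominal; Schedule: 30-min compound, 1-h challenge, 1-h detection, room temperature.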
Calb FLC – C. albicans growth inhibition with fluconazole, primary screen, CaCi-2 strain, Alamar Blue fluorescence; C. albicans CaCi-2 (fluconazole-resistant clinical isolate) + fluconazole, 48 h; growth inhibition, % (concentration not given with the values); hit rate 0.57% among 300,000; AID 1979, 2009;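 active = growth inhibition above about 58% in most replicates, limit read from the data, passing the limit was not always enough; inconclusive = exactly half the replicates above a set limit; inactive = most replicates below a set limit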;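 also: all wells also contain fluconazole at 8 µg/ml as a sub-toxic cotreatment; 0% = median of DMSO wells and 100% = median of geldanamycin control wells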
MC4R barr conf – MC4R beta-arrestin agonists, retest, confirmation, cell-based, luminescence, U2OS; AID 602192, 2012; activation, % at 8.9 µM; shares compounds with MC4R barr agon; hit rate 31% among 2,400; U2OS MC4R beta-arrestin recruitment; scaled DMSO 0%, Melanotan II 100%;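 active = mean activation across replicates above the hit cutoff set in the earlier primary screen, cut at about 8% in these data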
MOR-DOR barr ag – agonists of MOR-DOR heterodimerization, counter-screen for MC4R biased agonist project, cell-based, luminescence; shares compounds with MC4R barr agon; U2OS PathHunter beta-arrestin, beta-gal luminescence; percent of deltorphin B response, DMSO zero; activation, % at 9.2 µM; hit rate 5.8% among 2,400;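 active = mean activation across replicates exceeds the hit threshold derived in the earlier primary screen, cut at about 18% in these data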;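 also: 100% = deltorphin B at 0.9 µM final and 0% = DMSO alone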
Target sequence (P35372 whole entry, looked up): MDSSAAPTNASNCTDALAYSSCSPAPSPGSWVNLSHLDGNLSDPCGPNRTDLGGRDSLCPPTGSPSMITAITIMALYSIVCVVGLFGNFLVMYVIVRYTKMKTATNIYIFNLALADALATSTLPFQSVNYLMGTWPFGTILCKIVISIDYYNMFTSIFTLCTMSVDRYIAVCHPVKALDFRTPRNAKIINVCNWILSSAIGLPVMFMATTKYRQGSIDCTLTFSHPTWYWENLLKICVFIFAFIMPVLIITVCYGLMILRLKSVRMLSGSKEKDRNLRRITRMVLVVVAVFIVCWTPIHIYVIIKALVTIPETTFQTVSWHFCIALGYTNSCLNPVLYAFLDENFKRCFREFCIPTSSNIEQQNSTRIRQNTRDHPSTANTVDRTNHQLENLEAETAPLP
Target sequence (P41143 whole entry, looked up): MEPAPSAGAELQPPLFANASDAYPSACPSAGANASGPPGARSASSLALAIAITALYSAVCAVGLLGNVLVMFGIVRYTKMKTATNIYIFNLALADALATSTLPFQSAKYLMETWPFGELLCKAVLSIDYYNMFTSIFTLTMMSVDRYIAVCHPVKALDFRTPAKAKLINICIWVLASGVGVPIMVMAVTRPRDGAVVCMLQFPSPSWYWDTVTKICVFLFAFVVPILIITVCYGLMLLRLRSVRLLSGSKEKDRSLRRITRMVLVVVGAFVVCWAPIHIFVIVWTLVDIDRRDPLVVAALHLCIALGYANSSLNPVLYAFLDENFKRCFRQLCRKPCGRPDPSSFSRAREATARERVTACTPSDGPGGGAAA
Active calls of the source: *; ? = inconclusive; / = no result given. Compounds with a hit are over-represented: about 2.9% of the library has one in this group of screens.

SMILES	Efflux pump mplx	MC4R barr agon	GalR3 antagonist	TAG inh	MC4R antagonist	Calb FLC	MC4R barr conf	MOR-DOR barr ag
Cc1ccc(C)c(OCCC(=O)OCC(=O)NCCNC(=O)COC(=O)CCOc2cc(C)ccc2C)c1	0	11*	-4	-7	-4	/	1	5
COC(=O)c1cc2c(c3c4cc(F)ccc4n(S(=O)(=O)c4ccc(OC)cc4)c13)C(=O)N(C)C2	/	/	-7	/	/	/	/	/
CC(C)(C)C(=O)NC(=S)Nc1sc2c(c1C#N)CCCCC2	0	17*	-9	/	-5	-2	-3	2
Cc1cccc(NC(=S)N/N=C/c2ccc(Cl)c([N+](=O)[O-])c2)c1	0	22*	2	12	18	-12	5	9
Cc1csc(NC(=O)c2cc(-c3ccccc3)nc3ccccc23)n1	1	12*	-12	/	-2	42	4	8
COc1cc2c(cc1OC)C(c1ccc(-c3ccc(Cl)cc3Cl)o1)=NCC2	0	12*	-5	/	-10	18	7	4
CC(=O)c1cccc(NC(=O)N2CCCCCC2)c1	0	-1	-1	1	6	2	/	/
COC(=O)C1=C(C)N(Cc2ccccc2C(F)(F)F)C(=NCc2ccc(C(F)(F)F)cc2)NC1CCc1ccccc1 (stereo not given)	/	/	-6	/	/	/	/	/
CC(C)(C)c1ccc(C(=O)O/N=C(\N)c2ccccc2)cc1	0	16*	-10	/	7	-4	8.4*	12
COc1ccc(Cn2c(SCc3ccc(C)cc3)nc3cc(OC)c(OC)cc3c2=N)cc1Cl	0	28*	-6	/	-4	22	7	19*
COc1cc(NC(=O)c2cc3ccccc3o2)c(OC)cc1Cl	0	13*	2	-4	3	-10	8	8
CCOC(=O)c1ccc(Cl)c(NC(=O)c2ccc(-c3ccccc3)cc2)c1	0	13*	0	/	-19	5	4	16
COc1ccc(Cl)cc1-c1cc(C(=O)Nc2ccc(F)cc2)[nH]n1	/	16*	-10	29	2	/	0	9
CCOC(=O)c1[nH]c2cc(OC)c(OC)cc2c1NC(=O)c1ccc2c(c1)OCO2	0	26*	-3	/	-19	10	2	3
COc1ccc(C2=Nc3ccccc3N(C(=O)c3cc(Cl)cc(Cl)c3)C2C(=O)NCc2ccccc2)cc1 (stereo not given)	/	/	-7	/	/	/	/	/
CC(=O)NN1C(=O)/C(=C2/Sc3ccccc3N2C)SC1=S	0	-3	-12	/	2	-3	/	/
CC(C)(C)N1C(=O)[C@H]2[C@@H](c3ccc(Br)cc3)N3C(=O)N(c4cccc(Br)c4)C(=O)[C@@]3(Cc3ccccc3)[C@H]2C1=O	0	0	/	43	0	-11	/	/
Cc1cc(C)c(S(=O)(=O)N2C[C@H]3CON(C)[C@H]3C[C@H]2c2ccc(-n3ccnc3)cc2)c(C)c1	/	/	-6	/	/	/	/	/
CCOCCCn1c(SCC(=O)Nc2ccccc2OC)nc2ccccc2c1=O	0	-2	-3	/	-5	8	/	/
COc1cccc(-c2cnc3c(NC=O)cc(-c4cccc(NC(C)=O)c4)cn23)c1	/	12*	-8	25	-6	/	12*	2
Cc1oc2c(c1C(=O)NCc1cccnc1)C(=O)c1ccccc1C2=O	0	/	/	/	/	-13	/	/
CC(C)C[C@H]1CN(CCCC[C@@H]2CNC(=O)C(=O)N2CCc2ccccc2)C(=O)C(=O)N1CCc1ccccc1	/	/	-8	/	/	/	/	/
COC(=O)C1=C(C)N(Cc2ccc(C(F)(F)F)cc2)C(=NCc2ccccc2)NC1c1cccc(F)c1 (stereo not given)	/	/	-3	/	/	/	/	/
CCN(CC)CCC(c1ccc(N(C)C)cc1)c1c(OC)cc(OC)c2c(-c3ccccc3)cc(=O)oc12 (stereo not given)	0	1	-8	30	-1	/	/	/
NC(c1ccccc1)c1csc(NC(=O)Nc2cccc(Cl)c2)n1 (stereo not given)	/	12*	-7	11	-7	/	13*	13
SMILES	Efflux pump mplx	MC4R barr agon	GalR3 antagonist	TAG inh	MC4R antagonist	Calb FLC	MC4R barr conf	MOR-DOR barr ag
O=C(OC(C(=O)NC1CCCCC1)c1ccc(C(F)(F)F)cc1)c1ccco1 (stereo not given)	0	11*	-4	-34	-2	9	2	4
O=C(OCc1ccccc1)c1cnc(Cl)c(Cl)c1	0	1	-10	/	26	1	/	/
O=C(CSc1ccccc1)Nc1ccc(C(=O)Nc2ccc(O)cc2)cc1	/	28*	-8	3	5	-1	15*	5
Cc1ccc(-c2nnn(CC(=O)N(CC(=O)NC3CCCC3)c3ccc(F)c(Cl)c3)n2)o1	0	10*	-4	/	6	0	1	5
Cc1ccc(SCc2[nH]nc3c2C(c2cccnc2)C(C#N)=C(N)O3)cc1 (stereo not given)	0	0	-1	/	8	18	/	/
Cc1ccc2c(c1)[C@@H]1CN(C)CC[C@@H]1N2S(=O)(=O)c1ccc([N+](=O)[O-])cc1	0	-1	-2	/	10	-2	/	/
Cc1noc(C)c1COc1cccc(C(=O)OCC(=O)NC(=O)c2ccc(OC(F)F)cc2)c1	0	25*	-2	/	6	13	6	4
Nc1c(C(=O)NCc2ccc3c(c2)OCO3)nnn1Cc1ccc(Br)cc1	0	18*	1	-38	-5	-1	7	10
COc1ccc(OCc2nn3c(-c4cccc(OC)c4)nnc3s2)cc1	0	11*	0	-13	7	2	4	3
CCOC(=O)C1=CCC(c2ccc(N(CC)CC)cc2)N(S(=O)(=O)c2ccc(C)cc2)C1c1ccc([N+](=O)[O-])cc1 (stereo not given)	/	/	-6	/	/	/	/	/
COC(=O)[C@@]12C[C@@H](CC(=O)NCC3CCCCC3)C(=O)N(Cc3ccccc3)C1=CCC(C)(C)C2	/	/	-7	/	/	/	/	/
COc1ccc(NC(=O)c2cc(C3CCCCN3S(=O)(=O)c3cccs3)on2)c(C)c1 (stereo not given)	/	-1	-5	21	10	/	/	/
O=C(OC1CCOC1=O)c1ccc(S(=O)(=O)N2CCCCCC2)cc1 (stereo not given)	0	-2	-5	-12	10	24	/	/

Assay outcomes deposited in PubChem BioAssay by several laboratories.
